According to ChEMBL document CHEMBL1155063 (Bioorg Med Chem, 2008):

Experiments:
[1] = molecular target: T1, Telomerase reverse transcriptase (Homo sapiens, UniProt O14746); experiment: Effect on human TERT expressed in H1299 cells at 10 uM after 24 hrs by SEAP assay relative to control
[2] = molecular target: T1, Telomerase reverse transcriptase; experiment: Effect on human TERT expressed in BJ1 cells at 100 uM after 24 hrs by SEAP assay relative to control; details: BJ
[3] = molecular target: T1, Telomerase reverse transcriptase; experiment: Effect on human TERT expressed in H1299 cells at 1 uM after 24 hrs by SEAP assay relative to control
[4] = Cytotoxicity against human TERT immortalized BJ1 cells at 1 uM after 48 hrs by MTT assay relative to control; format: cell-based, BJ
In short: (§1)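 hTERT-immortalized BJ1 fibroblasts were grown in DMEM with 10% FCS, 1 mM pyruvate and 4 mM […]. Cells (about 2 × 10^3 per well) were seeded and held 24 h at 37 °C. Compounds were freshly dissolved in DMSO, diluted into medium and left on the cells 48 h. MTT was added for 4 h, then SDS/DMF lysis buffer for 16 h. Absorbance was read at 550 nm and expressed relative to untreated cells (100%).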

[5] = molecular target: T1, Telomerase reverse transcriptase; experiment: Effect on human TERT expressed in H1299 cells at 100 uM after 24 hrs by SEAP assay relative to control
[6] = Cytotoxicity against human H1299 cells at 10 uM after 48 hrs by MTT assay realtive to control; format: functional; details: NCI-H1299, 48 h
In short: (§2)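 H1299 non-small-cell lung cells were kept in RPMI 1640 with 10% FBS and penicillin/streptomycin at 37 °C under 5% CO2. About 2 × 10^3 cells per well were pre-incubated for 24 h. Compound was added from freshly made DMSO solution diluted in complete medium and left for 48 h. MTT was then added for 4 h at 37 °C, followed by 20% SDS/50% DMF lysis buffer for 16 h at 37 °C, and absorbance read at 550 nm.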

[7] = Cell viability of human H1299 cells at 1 uM after 48 hrs by MTT assay relative to control; details: NCI-H1299, 48 h
[8] = Cytotoxicity against human TERT immortalized BJ1 cells at 100 uM after 48 hrs by MTT assay relative to control; format: cell-based, BJ
In short: as §1

[9] = molecular target: T1, Telomerase reverse transcriptase; experiment: Effect on human TERT expressed in BJ1 cells at 1 uM after 24 hrs by SEAP assay realtive to control; details: BJ
[10] = Cytotoxicity against human H1299 cells at 100 uM after 48 hrs by MTT assay realtive to control; format: functional; details: NCI-H1299, 48 h
In short: as §2

[11] = molecular target: T1, Telomerase reverse transcriptase; experiment: Effect on human TERT expressed in BJ1 cells at 10 uM after 24 hrs by SEAP assay relative to control; details: BJ
[12] = Cytotoxicity against human TERT immortalized BJ1 cells at 10 uM after 48 hrs by MTT assay relative to control; format: cell-based, BJ
In short: as §1

T1 sequence (O14746 whole entry): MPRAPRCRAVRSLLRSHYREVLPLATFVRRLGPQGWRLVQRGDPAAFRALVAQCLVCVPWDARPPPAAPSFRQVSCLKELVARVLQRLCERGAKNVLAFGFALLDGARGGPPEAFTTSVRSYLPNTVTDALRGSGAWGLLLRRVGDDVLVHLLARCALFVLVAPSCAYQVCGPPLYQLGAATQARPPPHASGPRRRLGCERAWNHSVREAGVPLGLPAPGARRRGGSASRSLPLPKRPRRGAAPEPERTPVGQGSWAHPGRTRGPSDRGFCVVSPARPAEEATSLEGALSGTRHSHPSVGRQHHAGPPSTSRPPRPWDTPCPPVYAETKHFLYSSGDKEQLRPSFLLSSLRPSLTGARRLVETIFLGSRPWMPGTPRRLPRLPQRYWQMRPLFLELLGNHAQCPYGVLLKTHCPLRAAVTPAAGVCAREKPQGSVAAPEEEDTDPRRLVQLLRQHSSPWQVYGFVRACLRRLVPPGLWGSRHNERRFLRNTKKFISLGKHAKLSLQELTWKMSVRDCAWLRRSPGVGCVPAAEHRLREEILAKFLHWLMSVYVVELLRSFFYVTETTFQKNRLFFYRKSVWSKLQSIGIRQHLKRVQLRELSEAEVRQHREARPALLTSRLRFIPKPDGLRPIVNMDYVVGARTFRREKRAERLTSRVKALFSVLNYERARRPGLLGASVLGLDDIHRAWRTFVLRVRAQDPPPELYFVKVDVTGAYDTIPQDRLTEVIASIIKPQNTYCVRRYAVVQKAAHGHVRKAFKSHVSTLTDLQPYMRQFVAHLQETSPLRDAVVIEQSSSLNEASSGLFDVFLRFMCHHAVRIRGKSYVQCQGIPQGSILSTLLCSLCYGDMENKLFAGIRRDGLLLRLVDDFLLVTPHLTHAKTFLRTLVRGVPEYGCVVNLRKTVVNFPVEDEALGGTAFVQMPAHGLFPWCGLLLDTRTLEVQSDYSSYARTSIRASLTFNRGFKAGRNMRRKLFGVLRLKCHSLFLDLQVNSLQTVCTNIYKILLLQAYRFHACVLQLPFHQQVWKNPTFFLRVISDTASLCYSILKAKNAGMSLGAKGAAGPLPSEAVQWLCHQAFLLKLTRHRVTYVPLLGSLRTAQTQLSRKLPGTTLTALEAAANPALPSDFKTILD

Row | Structure (SMILES) | residual activity [1] | residual activity [2] | residual activity [3] | viability at 48 h, 1 µM [4] | residual activity [5] | viability at 10 µM [6] | cell viability at 1 µM [7] | viability at 48 h, 100 µM [8] | residual activity [9] | viability at 100 µM [10] | residual activity [11] | viability at 48 h, 10 µM [12]
1 | CC(C)NCC(=O)Nc1ccc2c(c1)C(=O)c1cc(NC(=O)CNC(C)C)ccc1C2=O | 28% | 45% | 73% | 89% | 21% | 26% | 78% | 39% | 79% | 6% | 55% | 41%
2 | CC(C)CNCC(=O)Nc1ccc2c(c1)C(=O)c1cc(NC(=O)CNCC(C)C)ccc1C2=O | 38% | 40% | 73% | 107% | 26% | 39% | 108% | 39% | 83% | 11% | 44% | 37%
3 | O=C1c2ccc([N+](=O)[O-])cc2C(=O)c2cc([N+](=O)[O-])ccc21 | 85% | 65% | 87% | 91% | 62% | 95% | 97% | 86% | 55% | 69% | 60% | 91%
4 | O=C(CCl)Nc1ccc2c(c1)C(=O)c1cc(NC(=O)CCl)ccc1C2=O | 40% | 135% | 72% | 105% | 36% | 5% | 58% | 88% | – | 1% | 69% | 89%
5 | CCCCNCC(=O)Nc1ccc2c(c1)C(=O)c1cc(NC(=O)CNCCCC)ccc1C2=O | 26% | 80% | 77% | 103% | 20% | 17% | 91% | 43% | 27% | 15% | 24% | 41%
6 | O=C1c2ccc(NC(=O)C3CCCC3)cc2C(=O)c2cc(NC(=O)C3CCCC3)ccc21 | 87% | 108% | 83% | 77% | 85% | 77% | 91% | 58% | 137% | 42% | 130% | 68%
7 | O=C(CN1CCNCC1)Nc1ccc2c(c1)C(=O)c1cc(NC(=O)CN3CCNCC3)ccc1C2=O | 72% | – | 89% | 88% | 60% | 85% | 88% | 76% | – | 88% | – | 85%
8 | CCCNCC(=O)Nc1ccc2c(c1)C(=O)c1cc(NC(=O)CNCCC)ccc1C2=O | 44% | – | 73% | 96% | 24% | 54% | 89% | 42% | – | 14% | – | 44%
9 | O=C(CCCCl)Nc1ccc2c(c1)C(=O)c1cc(NC(=O)CCCCl)ccc1C2=O | 86% | 75% | 88% | 72% | 78% | 40% | 84% | 58% | 13% | 22% | 42% | 62%
10 | CCCC(=O)Nc1ccc2c(c1)C(=O)c1cc(NC(=O)CCC)ccc1C2=O | 83% | – | 90% | 84% | 83% | 59% | 93% | 50% | – | 40% | – | 51%
11 | CN1CCN(CC(=O)Nc2ccc3c(c2)C(=O)c2cc(NC(=O)CN4CCN(C)CC4)ccc2C3=O)CC1 | 50% | 97% | 76% | 86% | 23% | 71% | 90% | 47% | 61% | 37% | 68% | 69%
12 | O=C(Cc1ccccc1)Nc1ccc2c(c1)C(=O)c1cc(NC(=O)Cc3ccccc3)ccc1C2=O | 91% | 40% | 97% | 93% | 80% | 96% | 106% | 86% | 85% | 75% | 79% | 80%
13 | Nc1ccc2c(c1)C(=O)c1cc(N)ccc1C2=O | 75% | – | 87% | 95% | 63% | 80% | 90% | 80% | – | 65% | – | 83%
14 | CN1CCN(CCC(=O)Nc2ccc3c(c2)C(=O)c2cc(NC(=O)CCN4CCN(C)CC4)ccc2C3=O)CC1 | 52% | – | 75% | 95% | 21% | 80% | 95% | 61% | – | 39% | 138% | 80%
15 | O=C(CN1CCCC1)Nc1ccc2c(c1)C(=O)c1cc(NC(=O)CN3CCCC3)ccc1C2=O | 48% | – | 88% | 99% | 30% | 52% | 99% | 39% | – | 23% | – | 60%
16 | O=C(Nc1ccc2c(c1)C(=O)c1cc(NC(=O)c3ccccc3)ccc1C2=O)c1ccccc1 | 92% | 36% | 104% | 92% | 85% | 47% | 71% | 97% | – | 41% | 72% | 85%
17 | O=C(CCCl)Nc1ccc2c(c1)C(=O)c1cc(NC(=O)CCCl)ccc1C2=O | 94% | – | 94% | 77% | 87% | 44% | 77% | 39% | – | 29% | – | 65%
